From ChEMBL document CHEMBL3112469, “Substituted 2-phenylimidazopyridines: a new class of drug leads for human African trypanosomiasis” (J Med Chem, 2014)

Legend:
HepG2 = test: Cytotoxicity against human HepG2 cells after 48 hrs by Alamar Blue assay; format: cell-based; settings: hepg2, 48 h
[1] = tested on: Trypanosoma brucei brucei; test: Antiparasitic activity against Trypanosoma brucei brucei BF427 assessed as growth inhibition by Alamar Blue assay; format: functional, organism-based
How it was run: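 Bloodstream-form T. brucei brucei BF427 grown with serial compound dilutions, each tested in triplicate. Growth quantified with AlamarBlue. Pentamidine isothionate included in every assay as positive control.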

[2] = Cytotoxicity against human CRL8155 cells after 48 hrs by Alamar Blue assay; format: cell-based; settings: crl8155, 48 h
L6 = test: Cytotoxicity against rat L6 cells after 48 hrs by Alamar Blue assay; format: cell-based; settings: l6, 48 h

Compound	CC50 (HepG2) [µM]	EC50 [1] [µM]	CC50 [2] [µM]	CC50 (L6) [µM]
O=C(Nc1ccc(F)c(-c2nc3cc(-c4ccoc4)cnc3[nH]2)c1)N1CCCC1	> 50	0.004	25	–
CS(=O)(=O)Nc1ccc(Cl)c(-c2nc3ncccc3o2)c1	–	6.1	–	> 50
O=C(Nc1ccc(F)c(-c2nc3ncccc3o2)c1)c1ccco1	–	0.12	–	> 50
O=S(=O)(Nc1ccc(Cl)c(-c2nc3ncccc3o2)c1)c1ccccc1	–	> 20	–	> 50
O=C(Nc1ccc(F)c(-c2nc3ncccc3o2)c1)C1CCCO1 (stereo not given)	–	> 10	–	–
Nc1cccc(-c2cnc3[nH]c(-c4cc(NC(=O)N5CCCC5)ccc4F)nc3c2)c1	40	0.01	5	–
O=C(Nc1ccc(Cl)c(-c2nc3ncccc3o2)c1)N1CCCCC1	–	1.9	–	–
O=C(Nc1ccc(Cl)c(-c2nc3ccccc3o2)c1)c1cccc(F)c1	–	> 20	–	–
O=C(Nc1ccc(F)c(CNc2ccc(Cl)cn2)c1)c1ccco1	–	> 10	–	–
CC(C)NC(=O)Nc1ccc(Cl)c(-c2nc3ncccc3o2)c1	–	1	–	> 50
CC(=O)Nc1ccc(F)c(-c2nc3ncccc3o2)c1	–	> 20	–	> 50
COc1cc([C@@H]2c3cc4c(cc3[C@H](O)[C@H]3COC(=O)[C@H]23)OCO4)cc(OC)c1OC [PODOFILOX]	–	–	–	0.014
O=C(Nc1ccc(Cl)c(C(=O)N2CCOCC2)c1)c1ccco1	–	> 20	–	–
N#Cc1ccc(NC(=O)c2ccco2)cc1-c1nc2ncccc2o1	–	0.4	–	> 50
CN(C(=O)c1ccco1)c1ccc(F)c(-c2nc3ncccc3o2)c1	–	> 10	–	> 50
COc1cccc(-c2cnc3[nH]c(-c4cc(NC(=O)N5CCCC5)ccc4F)nc3c2)c1	35	0.01	3.6	–
CNC(=O)Nc1ccc(F)c(-c2nc3ncccc3o2)c1	–	3.8	–	> 50
Cn1cccc1C(=O)Nc1ccc(F)c(-c2nc3ncccc3o2)c1	–	1.1	–	> 50
COc1ccccc1-c1cnc2[nH]c(-c3cc(NC(=O)N4CCCC4)ccc3F)nc2c1	> 50	0.005	13	–
CCN(CC)CCCC(C)Nc1c2ccc(Cl)cc2nc2ccc(OC)cc12 (stereo not given) [QUINACRINE]	9.78	–	3.92	–
Nc1ccc(Cl)c(-c2nc3ncccc3o2)c1	–	> 20	–	–
O=C(Nc1ccc(F)c(-c2nc3ncc(-c4ccc(-c5ccccc5)cc4)cc3o2)c1)c1ccco1	–	0.42	–	> 50
O=C(Nc1ccc(F)c(C(=O)Nc2ccc(Cl)cn2)c1)c1ccco1	–	7	–	–

Compound	CC50 (HepG2) [µM]	EC50 [1] [µM]	CC50 [2] [µM]	CC50 (L6) [µM]
O=C(Nc1ccc(Cl)c(-c2nc3ccccc3o2)c1)c1ccco1	–	> 20	–	–
O=C(Nc1ccc(F)c(-c2nc3ncccc3o2)c1)c1cccnc1	–	7	–	> 50
Cc1cccc(C(=O)Nc2ccc(Cl)c(-c3nc4ccccc4o3)c2)c1	–	> 20	–	–
O=C(Nc1ccc(Cl)c(-c2nc3ncccc3o2)c1)c1cccs1	–	1.5	–	> 50
O=C(Nc1ccc(-c2ccc(F)c(F)c2)c(-c2nc3ncccc3o2)c1)c1ccco1	–	> 50	–	> 50
O=C(Nc1ccc(Cl)c(-c2nc3ncccc3o2)c1)c1ccccc1	–	7.1	–	> 50
Fc1ccc(N(Cc2ccccc2)Cc2ccccc2)cc1-c1nc2ncccc2o1	–	1.1	–	> 50
N=C(N)c1ccc(OCCCCCOc2ccc(C(=N)N)cc2)cc1 [PENTAMIDINE]	–	0.00174	–	–
O=C(Nc1ccc(F)c(-c2nc3ncc(Br)cc3o2)c1)c1ccco1	–	0.23	–	> 50
O=C(Nc1ccc(F)c(-c2nc3cc(F)cnc3[nH]2)c1)c1ccco1	–	0.2	–	–
O=C(Nc1ccc(F)c(-c2nc3ccc(Cl)nc3[nH]2)c1)c1ccco1	–	10	–	–
Cc1ccoc1C(=O)Nc1ccc(F)c(-c2nc3ncccc3o2)c1	–	0.1	–	> 50
COc1ccc(NC(=O)c2ccco2)cc1-c1nc2ncccc2o1	–	> 10	–	> 50
O=C(Nc1ccc(F)c(-c2nc3cnccc3o2)c1)c1ccco1	–	> 20	–	–
O=C(Nc1ccc(F)c(-c2nc3c(Cl)ccnc3[nH]2)c1)c1ccco1	–	0.12	–	–
O=C(Nc1ccc(F)c(-c2nc3cc(-c4ccccc4Cl)cnc3[nH]2)c1)N1CCCC1	–	0.005	–	–
O=C(Nc1ccc(F)c(-c2nc3ncccc3o2)c1)c1ccoc1	–	0.15	–	> 50
Cc1ccc(NC(=O)c2ccco2)cc1-c1nc2ncccc2o1	–	0.43	–	> 50
O=C(Nc1ccc(F)c(-c2nc3cc(-c4cnc(Cl)nc4)cnc3[nH]2)c1)N1CCCC1	–	0.04	–	14.3
O=C(Nc1ccc(F)c(-c2nc3ncccc3o2)c1)c1cnccn1	–	0.9	–	> 50
Cc1cc(-c2cnc3[nH]c(-c4cc(NC(=O)N5CCCC5)ccc4F)nc3c2)ccc1F	–	0.02	> 50	–
O=C(Nc1ccc(-c2ccncc2)c(-c2nc3ncccc3o2)c1)c1ccco1	–	> 20	–	–
O=C(Nc1ccc(F)c(-c2nc3ncccc3o2)c1)c1cnco1	–	1.9	–	> 50

Compound	CC50 (HepG2) [µM]	EC50 [1] [µM]	CC50 [2] [µM]	CC50 (L6) [µM]
Fc1ccc(NCc2ccccc2)cc1-c1nc2ncccc2o1	–	> 20	–	–
CC(=O)N(C(=O)c1ccco1)c1ccc(F)c(-c2nc3ncccc3o2)c1	–	0.5	–	–
O=C(Nc1ccc(F)c(-c2nc3ncc(-c4cccc(Cl)c4)cc3o2)c1)c1ccco1	–	0.05	–	> 50
Cn1cncc1C(=O)Nc1ccc(F)c(-c2nc3ncccc3o2)c1	–	> 20	–	> 50
Cc1ccc(C(=O)Nc2ccc(F)c(-c3nc4ncccc4o3)c2)o1	–	0.2	–	> 50
O=C(Nc1ccc(F)c(-c2nc3cc(-c4cccs4)cnc3[nH]2)c1)N1CCCC1	–	0.004	9	–
Cc1ccccc1C(=O)Nc1ccc(Cl)c(-c2nc3ccccc3o2)c1	–	> 20	–	–
O=C(Nc1ccc(Cl)c(C(=O)N2CCNCC2)c1)c1ccco1	–	> 20	–	–
Fc1ccc(NC(=S)c2ccco2)cc1-c1nc2ncccc2o1	–	0.41	–	> 50
CN1CCN(C(=O)c2cc(NC(=O)c3ccco3)ccc2Cl)CC1	–	> 20	–	–
N#Cc1cnc2nc(-c3cc(NC(=O)c4ccco4)ccc3F)oc2c1	–	0.38	–	> 50
O=C(Nc1ccc(F)c(-c2nc3cccnc3[nH]2)c1)c1ccco1	–	0.2	–	–
O=C(Nc1ccccc1)Nc1ccc(Cl)c(-c2nc3ncccc3o2)c1	–	12	–	> 50
O=C(Nc1ccc(Cl)c(-c2nc3ccccc3o2)c1)C1CCCCC1	–	> 20	–	–
O=C(Nc1ccc(-c2ccc(F)cc2)c(-c2nc3ncccc3o2)c1)c1ccco1	–	> 50	–	> 50
O=C(Nc1ccc(Cl)c(-c2nc3ccccc3o2)c1)c1ccccc1	–	> 20	–	–
CN(C)C(=O)Nc1ccc(Cl)c(-c2nc3ncccc3o2)c1	–	0.4	–	> 50
CC(=O)c1cccc(-c2cnc3[nH]c(-c4cc(NC(=O)N5CCCC5)ccc4F)nc3c2)c1	–	0.003	–	–
O=C(Nc1ccc(Cl)c(-c2nc3ccccc3o2)c1)c1ccccc1F	–	> 20	–	–
COc1ccc(-c2cnc3nc(-c4cc(NC(=O)c5ccco5)ccc4F)oc3c2)cc1	–	0.17	–	–
O=C(Nc1ccc(F)c(-c2nc3ncccc3o2)c1)c1cc2ccccc2o1	–	> 10	–	> 50
